Measured values taken from article PMC4332700 (RSC advances, 2015).

How the values were obtained:
[1] = tested on: α-synuclein; assay: Inhibition of HFIP-induced α-syn amyloid formation; assay type: biochemical; conditions: for %-Inhib. of HFIP-induced α-syn amyloid formation: converted from the %-of-control ThT and CD values; for Formation of off-path (non-amyloid) precipitates in the inhibition assays: 2 vol-% HFIP assay, EGCG at 2:1 molar ratio
In short: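 α-Syn (85 ± 5 μM; pH 6.6, 50 mM potassium phosphate, 50 mM NaCl) stirred at 37 ± 3 °C with test compound (1–4 molar equiv), then HFIP to 2 vol% after 4 h. Aliquots diluted to 4.5 μM α-syn every 2–6 h for CD, inhibitor-matched blank, [θ]218 and Δ[θ]196 read. At 16–18 h, ThT added (8-fold excess) and emission read. Values as %-of-uninhibited-control, converted to %-inhibition; mean of ≥2 experiments.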

[2] = tested on: α-syn; conditions: cited from earlier work
[3] = tested on: α-syn; assay: 15N-HSQC titration binding studies with 15N-labeled α-syn; conditions: for Binding locus on α-syn from titration shifts in 15N HSQC spectra: 200 or 400 µM α-syn, no added HFIP, 293 or 303 K
[4] = tested on: α-syn; assay: CD and visual inspection of EGCG/α-syn mixtures; assay type: biochemical; conditions: 100 µM α-syn, 1:1 α-syn:EGCG, 1.5 vol-% HFIP; β-sheet signature at 24 hours
[5] = tested on: α-syn; conditions: on going from 1:1 to 5:1 EGCG/α-syn, published spectra; cited from earlier work
[6] = NMR determination of folded state population of peptides; assay type: physicochemical; conditions: 300K; for Folded state population (χF): based on NMR data

## RGAVVTGR-NH2 [reference compound]
[1]; 2 molar equiv. inhibitor
  %-Inhib. of HFIP-induced α-syn amyloid formation: < 25%
[1]; 4 molar equivalents of the peptide, single experiment
  Inhibitory activity on α-syn amyloid formation (in words): absence of inhibitory activity
[2]; 2:1, 1:1 and 1:2 (peptide:α-syn) molar ratios
  Inhibition of α-syn amyloid fibril formation: completely inhibit

## RWEKRW-DRGSGR-WFYFND [mWWhp]
[1]; 2 molar equiv. inhibitor
  %-Inhib. of HFIP-induced α-syn amyloid formation: ~ 50%
[1]
  Formation of off-path (non-amyloid) precipitates in the inhibition assays: did not produce off-path precipitates

## VAQKT-(N-Me)V
[2]; N-methylation of sites in residues 71–82
  Inhibition of α-syn fibril formation: effective inhibitor

## RAVTW-NPATGK-WITVWE [RAVWW]
[1]; 2 molar equiv. inhibitor
  %-Inhib. of HFIP-induced α-syn amyloid formation: ~ 60%
[1]
  Formation of off-path (non-amyloid) precipitates in the inhibition assays: did not produce off-path precipitates

## KKLTVW-IpGK-WITVSA [WW2]
[1]; 1 molar equiv. inhibitor
  %-Inhib. of HFIP-induced α-syn amyloid formation: ~ 50%
[1]; 2 molar equiv. inhibitor
  %-Inhib. of HFIP-induced α-syn amyloid formation: ~ 75%
[3]
  Binding locus on α-syn from titration shifts in 15N HSQC spectra: M116-E137 sequence segment

## KCLTVW-IpGK-WITVCA (disulfide) [WW2-DS]
[1]; 1 molar equiv. inhibitor
  %-Inhib. of HFIP-induced α-syn amyloid formation: < 30%
[1]; 2 molar equiv. inhibitor
  %-Inhib. of HFIP-induced α-syn amyloid formation: ~ 50%

## (RYTTVCIRKYE)2 (disulfide) [RY-VCI-YE]
[1]; 1 molar equiv. inhibitor
  %-Inhib. of HFIP-induced α-syn amyloid formation: ~ 50%
[1]; 2 molar equiv. inhibitor
  %-Inhib. of HFIP-induced α-syn amyloid formation: ~ 80%

## RWFYFN-DRGSGK-WEKRWD [cp-mWWhp]
[1]; 2 molar equiv. inhibitor
  %-Inhib. of HFIP-induced α-syn amyloid formation: < 20%

## O=C(O[C@@H]1Cc2c(O)cc(O)cc2O[C@@H]1c1cc(O)c(O)c(O)c1)c1cc(O)c(O)c(O)c1 [EGCG, (−)-Epi-gallocatechin-3-gallate, reference compound]
[1]; 2 molar equiv. inhibitor
  %-Inhib. of HFIP-induced α-syn amyloid formation: ~ 65%
[3]; 200 µM α-syn, 50 mM phosphate, pH 6.5, 303K, 5 molar equivalents of EGCG
  Upfield shifts Δδ(1H) of α-syn HSQC peaks: 0.007 – 0.010 ppm
[3]
  Binding locus on α-syn from titration shifts in 15N HSQC spectra: shifts at C-terminal sites
[4]
  Time the random coil CD signature remained after HFIP addition: 8 h
[5]
  Upfield 1H shift for most α-syn HSQC peaks: 0.04 ppm

## (Ac-YTTVCIRKYTG)2 (disulfide) [AcY-VCI-YTG]
[1]; 2 molar equiv. inhibitor
  %-Inhib. of HFIP-induced α-syn amyloid formation: ~ 70%
[6]
  Folded state population (χF): 0.84

## (RYTTHCHRKYE)2 (disulfide) [RY-HCH-YE]
[1]; 2 molar equiv. inhibitor
  %-Inhib. of HFIP-induced α-syn amyloid formation: ~ 70%
[6]
  β-sheet population: 28%
  Folded state population (χF): 0.28±0.13

## (RWTTHCHRKWE)2 (disulfide) [RW-HCH-WE]
[1]; 1 molar equiv. inhibitor
  %-Inhib. of HFIP-induced α-syn amyloid formation: ~ 65%
[1]; 2 molar equiv. inhibitor
  %-Inhib. of HFIP-induced α-syn amyloid formation: ≥ 75%
[1]
  Formation of off-path (non-amyloid) precipitates in the inhibition assays: co-precipitates
[6]
  β-sheet population: 94%
  Folded state population (χF): 0.94±0.02
[3]
  Binding locus on α-syn from titration shifts in 15N HSQC spectra: very large shifts were observed at C-terminal sites

## cyclo-(K-KLTVW-IpGK-WITVS-IpP) (head to tail) [cyclo-WW2]
[1]; 1 molar equiv. inhibitor
  %-Inhib. of HFIP-induced α-syn amyloid formation: ~ 75%
[1]; 2:1 peptide to α-syn ratio, 2 vol-% HFIP
  Inhibitory activity on α-syn β-structure / amyloid formation (in words): complete inhibition
[1]; 2 molar equiv. inhibitor
  %-Inhib. of HFIP-induced α-syn amyloid formation: > 90%
[3]
  Binding locus on α-syn from titration shifts in 15N HSQC spectra: Q109/E137-span

## GKWITVS-IpPK-KLTVWIp [cp-WW2]
[1]; 1 molar equiv. inhibitor
  %-Inhib. of HFIP-induced α-syn amyloid formation: ~ 35%
[1]; 2 molar equiv. inhibitor
  %-Inhib. of HFIP-induced α-syn amyloid formation: ~ 65%
[3]
  Binding locus on α-syn from titration shifts in 15N HSQC spectra: isolated to the C-terminus
